Source: PubChem
Shown are actives, neighbours in structure and some others; about 2.3% of the full set was active somewhere.
OXTR ag: activates the human oxytocin receptor. 320,000 compounds, 0.32% hits. AID 2435. CHO-OTR cells, Fluo-8 calcium fluorescence; normalized: DMSO 0%, oxytocin 100%. activation, % at 3 µM;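 active = activation above the mean of all tested compounds plus 3 SD, cutoff set per screening run, cut at about 20% in these data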;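 note: peak over basal fluorescence ratio from a 100 s FLIPR kinetic read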
Target sequence (P30559 whole entry, looked up): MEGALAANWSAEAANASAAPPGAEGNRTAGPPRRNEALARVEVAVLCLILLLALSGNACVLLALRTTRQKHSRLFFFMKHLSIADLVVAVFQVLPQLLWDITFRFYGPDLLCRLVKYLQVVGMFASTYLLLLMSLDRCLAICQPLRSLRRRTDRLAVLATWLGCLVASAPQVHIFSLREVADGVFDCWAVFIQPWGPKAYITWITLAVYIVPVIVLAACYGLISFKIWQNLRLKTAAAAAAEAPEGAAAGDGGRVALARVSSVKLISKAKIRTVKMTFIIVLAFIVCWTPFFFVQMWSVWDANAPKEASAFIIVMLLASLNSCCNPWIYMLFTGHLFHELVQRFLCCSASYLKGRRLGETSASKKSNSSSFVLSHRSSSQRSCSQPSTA
OXTR potentiator: potentiators of human oxytocin receptor | 320,000 compounds, 0.061% hits | activation, % at 3 µM | AID 2445 | CHO-OTR cells, Fluo-8 calcium fluorescence, potentiator mode; 0% = oxytocin EC15, 100% = EC100;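 active = activation above that plate's cutoff, the mean activation of tested compounds plus 3 SD, cut at about 6.6% in these data, passing the limit was not always enough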;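 note: 100% uses oxytocin at 75 nM as the full agonist control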
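Assay system: CHO-OTR cells, human receptor / Also added: oxytocin at about EC15, sub-maximal agonist stimulus / Dosing: single dose, 3.0 µM nominal final compound concentration / Incubation: 6 min pre-incubation, 100 s read / Technique: Fluo-8 calcium dye fluorescence / Read-out: % activation vs EC15 and EC100 oxytocin / Benchmarks: EC15 oxytocin low, 75 nM oxytocin high / Replicates: singlicate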
V1aR counter: V1a receptor agonism, counter-screen for OXTR agonists. P37288. CHO-V1R cells, Fluo-8 calcium fluorescence, agonist mode; 0% DMSO, 100% 3 nM vasopressin. activation, % at 3 µM. 320,000 compounds, 0.25% hits. AID 2797;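 active = activation above the mean activation of all tested compounds plus 3 SD, per screening run, cut at about 20% in these data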;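 note: signal is peak over basal fluorescence ratio across a 100 second FLIPR read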
Target sequence (P37288 whole entry, looked up): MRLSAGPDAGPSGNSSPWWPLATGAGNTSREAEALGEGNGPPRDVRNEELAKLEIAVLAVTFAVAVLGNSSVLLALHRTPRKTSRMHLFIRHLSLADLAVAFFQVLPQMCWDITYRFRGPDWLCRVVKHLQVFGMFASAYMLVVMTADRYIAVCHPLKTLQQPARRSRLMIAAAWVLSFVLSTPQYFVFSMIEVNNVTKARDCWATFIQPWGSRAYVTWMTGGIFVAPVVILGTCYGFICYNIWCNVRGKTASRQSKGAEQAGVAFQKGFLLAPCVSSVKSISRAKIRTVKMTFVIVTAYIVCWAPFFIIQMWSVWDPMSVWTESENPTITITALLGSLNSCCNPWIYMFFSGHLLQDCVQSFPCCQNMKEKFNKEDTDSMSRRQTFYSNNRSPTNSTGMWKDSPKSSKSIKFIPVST
TAAR1 agonist: agonists of human TAAR1 | activation, % at 3 µM | 360,000 compounds, 0.99% hits | AID 624467 | CHO RD-HGA16 TAAR1, Fluo-8 calcium fluorescence; vehicle wells 0%, saturating PEA agonist 100%;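 active = activation above the mean activation of all test compounds in the run plus 3 SD, cut at about 38% in these data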
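Test system: RD-HGA16 (CHO) cells co-expressing Gα16 and hTAAR1 / Benchmarks: DMSO vehicle as 0%, PEA at EC100 as 100% / Repeats: no replicates (n 1) / Measure: % activation from peak over basal fluorescence ratio, DMSO-to-PEA scaled / Timing: 17-24 h plating, Fluo-8 75 min 37 °C, 30 min RT / Technique: kinetic Fluo-8 calcium fluorescence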
TAAR1 antagonist: antagonists of human TAAR1. Q96RJ0. CHO RD-HGA16 TAAR1, Fluo-8 calcium fluorescence, antagonist. inhibition, % at 3 µM. 360,000 compounds, 1.5% hits. AID 624466;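 active = inhibition above a per-plate cutoff, the mean inhibition of test compounds on that plate plus 3 SD, cut at about 49% in these data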;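 note: 0% = DMSO plus EC80 beta-PEA response and 100% = DMSO alone without agonist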
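System: CHO RD-HGA16 cells bearing hTAAR1. Reagent: EC80 β-phenethylamine stimulus. Schedule: seeding 17-24 h prior, 75-min 37 °C, 30-min RT dye loading. Signal: Fluo-8 intracellular calcium dye fluorescence, real-time kinetic reads. Read-out: % inhibition from peak post-agonist over basal fluorescence ratio. Benchmarks: vehicle wells and EC80 agonist wells. Replicates: n of 1.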
TAAR1 ag confirm: human TAAR1 agonism, confirmed | shares compounds with TAAR1 agonist | CHO RD-HGA16 TAAR1, Fluo-8 calcium fluorescence; scaled: DMSO 0%, maximal phenethylamine 100% | activation, % at 3 µM | 2,400 compounds, 82% hits;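 active = activation above a cutoff set at the run's mean compound activation plus 3 SD, cut at about 39% in these data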
Ga16 nonsel ag: counter-screen for TAAR1 agonists: nonselective agonists in parental cells. shares compounds with TAAR1 agonist. CHO-Ga16 parental, Fluo-8 calcium fluorescence; normalized to maximal ATP response, DMSO zero. activation, % at 3 µM. 2,400 compounds, 50% hits. AID 651787;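 active = activation above the run cutoff, the mean activation over all tested wells plus 3 SD, cut at about 12% in these data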;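 note: 0% = DMSO wells and 100% = maximal ATP response on the peak over basal ratio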
TAAR1 desensitize: human TAAR1 agonist that also desensitizes the receptor; shares compounds with TAAR1 agonist; CHO RD-HGA16 hTAAR1, Fluo-8 calcium, beta-PEA response inhibition; inhibition, % at 3 µM; 2,400 compounds, 46% hits;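 active = inhibition above the run cutoff, the mean inhibition of all test compounds plus 3 SD, cut at about 49% in these data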;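 note: beta-PEA stimulus applied at its EC80; loss of beta-PEA calcium signal after compound pretreatment read as receptor desensitization; 0% = DMSO with beta-PEA at EC80 and 100% = DMSO alone without agonist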
Ga16 nonsel ant: nonselective Ga16 antagonism, counter-screen; shares compounds with TAAR1 agonist; CHO-Ga16 ATP-induced calcium, Fluo-8 fluorescence; inhibition, % at 3 µM; 2,400 compounds, 39% hits;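 active = inhibition above the plate's mean compound inhibition plus 3 SD, computed per plate, cut at about 22% in these data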;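 note: 0% = EC80 ATP with DMSO and 100% = DMSO wells without ATP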
* = called active by the depositor; . = not tested or not shown.

SMILES	OXTR ag	OXTR potentiator	V1aR counter	TAAR1 agonist	TAAR1 antagonist	TAAR1 ag confirm	Ga16 nonsel ag	TAAR1 desensitize	Ga16 nonsel ant
N=c1c2c(-c3ccccc3)c(-c3ccccc3)n(Cc3ccco3)c2ncn1CCCn1ccnc1	-0.8	-6.0	1.1	20.9	-17.9	.	.	.	.
O=C(NCCc1ccccc1)C(c1ccncc1)N(C(=O)c1csnn1)C1CC1 (stereo not given)	-0.7	-19.5	-0.4	83.2*	49.3*	90.8*	0.1	67.7*	0.9
COc1ccc(CN2CCN(Cc3cccc(OC)c3)C(CCO)C2)cc1 (stereo not given)	2.6	-0.7	1.5	5.5	-6.8	.	.	.	.
CC(C)(C)N1C(=O)c2ccc(C(=O)O)cc2C1=O	1.4	-9.5	0.9	1.6	-14.4	.	.	.	.
O=[N+]([O-])c1ccccc1NCc1c(O)ccc2ccccc12	-0.3	-18.4	-0.5	3.2	8.9	.	.	.	.
COC(=O)NC1c2ccccc2Oc2ccc(C)cc21 (stereo not given)	-2.4	-1.8	-0.4	42.8*	37.9	83.4*	38.1*	75.7*	33.5*
COc1ccc(CC(N)c2csc(NC(=O)c3cccc(OC(F)(F)F)c3)n2)cc1 (stereo not given)	.	.	.	36.3	41.0	.	.	.	.
Fc1ccc(NC(=S)N2CCc3ccccc3C2)c(F)c1	-1.0	2.0	0.3	42.6*	17.9	72.3*	13.3*	21.3	4.3
Cn1ccnc1C1CCCCN1C(=O)c1cc(COc2ccc(F)cc2F)on1 (stereo not given)	5.8	-3.0	0.8	56.2*	-16.5	7.7	3.0	12.6	8.3
Cc1cc(C)nc(/N=C(\N)Nc2ccc(F)c([N+](=O)[O-])c2)n1	11.7	-18.5	8.2	68.3*	70.6*	62.6*	38.0*	70.0*	39.0*
c1ccc(CC2CCCNC2)cc1 (stereo not given)	0.3	-18.0	0.3	43.7*	18.5	60.9*	-0.5	32.7	7.4
Cc1cc(=O)[nH]c(SCC(=O)NCCc2ccccc2)n1	-0.2	2.6	-0.1	.	.	.	2.5	.	13.3
Cc1ccc(-c2cc(C(=O)Nc3ccncc3)c3ccccc3n2)cc1	-1.3	-5.7	-0.3	2.3	5.5	.	.	.	.
COc1ccc(NC(=O)C2CC(=O)N(Cc3ccc(C)cc3)C2)cc1S(=O)(=O)N1CCCCC1 (stereo not given)	-0.9	0.1	0.4	-2.0	2.9	.	.	.	.
Oc1c(C(c2ccc(F)cc2)N2CCc3ccccc3C2)sc2ncnn12 (stereo not given)	-1.1	-3.5	1.9	.	.	.	7.0	.	12.9
CCC(=O)N(CC)c1nc(-c2ccc(OC)cc2)cs1	4.8	-6.4	1.8	69.8*	70.3*	43.5*	44.1*	58.1*	46.5*
CC1(C)CC(=O)c2cc3c(nc2C1)CC(C)(C)CC3=O	1.3	-7.9	0.9	11.6	-7.8	.	.	.	.
CCOC(=O)C1CCCN(C(c2ccccn2)c2c(C)[nH]c3ccccc23)C1 (stereo not given)	-0.5	0.6	0.5	66.5*	70.7*	74.2*	2.2	83.7*	0.8
CC(C(=O)Nc1cccc(Br)c1)c1ccc([N+](=O)[O-])cc1 (stereo not given)	4.9	-10.8	8.9	16.6	7.4	.	.	.	.
COc1cc(CNc2ncnc3c2ncn3[C@H]2CN(CCc3ccccc3)C[C@@H](CO)O2)cc(OC)c1OC	.	.	.	59.0*	-19.0	63.8*	1.1	18.3	9.3
Oc1ccc(C=NCC2COc3ccccc3O2)cc1 (stereo not given)	0.2	-1.1	0.8	.	.	.	3.7	.	3.5
CC(=NCCc1ccccc1)C1=C(O)C(c2ccccc2)OC1=O (stereo not given)	-0.3	-25.6	0.7	73.0*	14.3	77.0*	1.9	37.4	11.1
COC(=O)c1nc[nH]c1[N+](=O)[O-]	.	.	.	3.3	-10.5	.	.	.	.
O=C(CSCc1ccccc1)NCCc1ccc(F)cc1	-1.6	1.7	0.1	-1.1	17.8	.	.	.	.
Cc1cc(C)c2cc3c(N)c(C(=O)N4CCc5ccccc5C4)sc3nc2c1	2.4	0.8	1.9	78.0*	11.5	55.8*	12.3*	39.9	39.4*
SMILES	OXTR ag	OXTR potentiator	V1aR counter	TAAR1 agonist	TAAR1 antagonist	TAAR1 ag confirm	Ga16 nonsel ag	TAAR1 desensitize	Ga16 nonsel ant
FC(F)(F)c1cc(CCN2CCNC[C@@H]2c2ccccc2)cc(C(F)(F)F)c1	7.0	-3.2	5.3	44.9*	27.0	34.3	7.2	4.7	13.4
CO/N=C/C(C#N)c1ncc(C(F)(F)F)cc1Cl (stereo not given)	6.5	-6.7	1.9	.	.	.	.	.	.
Cc1ccc(C(=O)NC(=S)NNC(=O)c2cccc([N+](=O)[O-])c2)cc1	.	.	.	83.5*	16.8	101.2*	75.3*	62.0*	35.5*
CCc1ccc(-c2nc(CS(=O)CC(=O)NCc3ccco3)c(C)o2)cc1 (stereo not given)	-1.5	2.4	-0.5	-1.4	-12.3	.	.	.	.
O=C(CSc1nc2scc(-c3ccccc3)c2c(=O)[nH]1)NCCc1ccccc1	-0.1	-4.3	0.4	63.9*	23.3	64.2*	8.5	33.0	14.8
CC(Oc1ccc(Cl)cc1Cl)c1nc(-c2ccc(NC(=O)c3ccncc3)cc2)no1 (stereo not given)	7.3	-9.5	6.3	23.6	16.8	.	.	.	.
CCn1cc(C(C)NC(=O)Nc2ccc3c(c2)OCO3)c(C)n1 (stereo not given)	0.0	-3.1	0.2	3.9	7.1	.	.	.	.
O=C(Nc1ccc(C(F)(F)F)cc1)c1ccccc1	-1.7	-3.6	-0.4	52.2*	63.3*	17.1	11.6*	37.1	12.3
Nc1[nH]c(C(=O)c2ccccc2)c(-c2ccccc2C(F)(F)F)c1C(=O)NCCc1cccs1	.	.	.	47.9*	-3.2	29.5	3.6	20.7	12.7
CC(C)(C)C1=NN(c2ccc([N+](=O)[O-])cc2)C(c2ccccc2)C1 (stereo not given)	0.0	-2.9	0.1	61.9*	34.5	-0.4	0.4	6.0	9.5
CC(C)CC(=O)Nc1nnc(-c2ccco2)s1	-1.7	2.4	-0.3	6.8	-10.3	.	.	.	.
